# Most compounds without a hit are left out; they make up all but 1.7% or so of the library.
# SUMO1 PPI mod = alters human SUMO1 binding to SIM partners; P63165; SUMO1 binding to a labelled peptide, TR-FRET, 1 h; inhibition, % at 20 µM; 360,000 compounds, 0.33% hits; in the data active means inhibition above about 37%
# Target sequence (P63165 whole entry, looked up): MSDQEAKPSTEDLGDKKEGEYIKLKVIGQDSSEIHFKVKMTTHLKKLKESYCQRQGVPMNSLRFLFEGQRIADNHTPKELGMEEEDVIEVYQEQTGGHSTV
# DNMT1 inh = blocks human DNA methyltransferase DNMT1. inhibition (reported as % activation of signal), % at 10 µM. P26358. 360,000 compounds, 0.83% hits. DNMT1 molecular beacon, Hinp1I cleavage, fluorescence; in the data active means inhibition above about 50%
# STEP inh = STEP (human) phosphatase inhibition. recombinant STEP, OMFP fluorogenic substrate, fluorescence. inhibition, % at 20 µM. P54829. 360,000 compounds, 0.25% hits. AID 588621;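 active means inhibition at 20 µM, scaled per plate between control wells, above about 37%, limit read from the data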;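 further: 0% = DMSO with enzyme and substrate and 100% = substrate only without enzyme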
#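 System: STEP phosphatase, cell-free reaction; Buffer or medium: Bis-Tris pH 6.0 buffer with DTT, detergent; Incubation: 20 min at room temperature, dark; Measured by: fluorescence, 480/540 nm.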
# Scp-1 inhibitor = Scp-1 (human) phosphatase inhibition; Q9GZU7; Recombinant Scp1, phosphopeptide, malachite green phosphate absorbance; inhibition, % at 20 µM; 340,000 compounds, 0.88% hits;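 active means inhibition above about 50% at 20 µM, limit read from the data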;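 further: plate controls were DMSO wells with enzyme for no effect and wells lacking enzyme for full effect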
# Target sequence (Q9GZU7 76-261 limits assumed): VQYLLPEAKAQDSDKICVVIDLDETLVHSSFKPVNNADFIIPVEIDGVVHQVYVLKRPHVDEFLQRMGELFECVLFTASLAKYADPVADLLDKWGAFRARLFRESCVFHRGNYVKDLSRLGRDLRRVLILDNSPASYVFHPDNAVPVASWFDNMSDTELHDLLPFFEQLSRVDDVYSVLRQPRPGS
#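 assay system = SCP-1 phosphatase catalytic domain, residues 76-261 | buffer or medium = 50 mM Tris acetate pH 5.5, 0.005% Tween-20, 10 mM MgCl2 | incubation = enzyme reaction 45 min at room temperature, colour 5 min, stabilisation 30 min | signal = Phosphate-binding colour reagent, absorbance read at 630 nm | measure = % inhibition at 20 µM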
# LMPTP inh = blocks human LMPTP phosphatase; inhibition, % at 20 µM; 360,000 compounds, 0.22% hits; recombinant LMPTP-A, OMFP fluorogenic substrate, fluorescence intensity; P24666; AID 651560;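 active means compounds that cut the enzyme signal by at least half of the control window in the single-dose screen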;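 further: plate controls were DMSO wells with enzyme plus substrate for no effect and substrate without enzyme for full effect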
# Target sequence (P24666 whole entry, looked up): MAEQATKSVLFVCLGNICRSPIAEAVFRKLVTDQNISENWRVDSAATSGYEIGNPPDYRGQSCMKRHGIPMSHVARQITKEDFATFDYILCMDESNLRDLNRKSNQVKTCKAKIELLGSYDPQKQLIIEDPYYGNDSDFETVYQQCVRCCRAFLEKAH
#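 material = LMPTP-A | quantity = 0.625 nM enzyme | reagent = OMFP substrate, 400 µM final | buffer or medium = Bis-Tris pH 6.0, DTT, detergent | detection = endpoint fluorescence intensity from OMFP dephosphorylation | dosing = single 20 µM dose | read-out basis = % inhibition relative to no-enzyme and uninhibited control wells | control set = no-enzyme and uninhibited controls | timing = 50 min at room temperature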
# DNMT1 interf DR = beacon fluorescence artifact, dose response counter-screen. molecular beacon fluorescence, spectral interference counter-screen. 200 tested, under 10 active. IC50, µM. AID 602382. shares compounds with DNMT1 inh; call rule not given here
# DNMT1 inh conf = DNMT1 inhibition confirmation, single concentration; shares compounds with DNMT1 inh; DNMT1 molecular beacon HinP1I cleavage, fluorescence; inhibition, % at 10 µM; 2,300 compounds, 8% hits;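 active means average inhibition of at least 30% in the single-concentration confirmation test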
# DNMT1 interf = counter-screen for DNMT1 inhibitors: spectral interference. shares compounds with DNMT1 inh. DNMT1 molecular beacon spectral interference counterscreen, fluorescence 485/520. activation (fluorescence interference), % at 10 µM. 2,300 compounds, 1% hits. AID 602387;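 active means activation of at least 30% at 10 µM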;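 further: DNMT1 catalytic domain with a HinP1I cleavage step and a FAM/dabcyl DNA beacon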
# Numbers without * were called inactive; x = not tested or not shown.
SMILES,SUMO1 PPI mod,DNMT1 inh,STEP inh,Scp-1 inhibitor,LMPTP inh,DNMT1 inh conf,DNMT1 interf,others
CCO[C@@H]1OC(C(N)=O)=C[C@H](c2ccc(C(F)(F)F)cc2)[C@H]1CCCO,-1,71*,-4,-3,-2,1,0,
O=C(COc1cc(O)c2c(=O)cc(-c3ccccc3)oc2c1)c1ccc(F)cc1,-6,54*,5,9,1,2,-7,
COc1ccccc1Oc1ccc(NC(=O)Cc2ccccc2)cc1,3,-6,-2,-22,1,x,x,
Cc1ccc(NC(=O)CN2C(=O)S/C(=C\c3cccn3-c3cccc(C(=O)O)c3)C2=O)c(C)c1,9,85*,71*,84*,48,69*,-5,DNMT1 interf DR=>99
CCOC(=O)C1=C(C)N=c2sc(=Cc3ccc(OCC(=O)O)cc3)c(=O)n2C1c1ccc(Cl)cc1 (stereo unspecified),44*,92*,10,x,76*,99*,-5,DNMT1 interf DR=>99
CCN(CCCNC(=O)CNC(=O)c1nn(-c2ccc(OC)c(OC)c2)c(=O)c2ccccc12)c1ccccc1,-7,0,2,-4,1,x,x,
O=C(Nc1ccccc1OCc1ccccc1)c1ccccc1Br,0,-1,-1,-5,3,x,x,
COc1nc(Nc2cccc([N+](=O)[O-])c2)nc(OC)n1,-8,5,-1,-7,1,x,x,
O=C1NC(=S)N/C1=C/c1cccn1-c1ccc([N+](=O)[O-])cc1,-18,55*,-2,23,32,4,-1,
CCn1cc2nc(SCC(=O)Nc3ccc(F)cc3F)n(Cc3ccccc3)c(=O)c2n1,8,0,2,-11,5,x,x,
O=C(COC(=O)c1ccc(Br)o1)Nc1ncc([N+](=O)[O-])s1,4,71*,1,18,3,19,-4,
Cc1ccc(/C=C2/C(=O)c3ccc(C(=O)O)cc3C2=O)o1,5,74*,7,41,3,3,-3,
O=C(Cc1ccc(Cl)cc1)Nc1ccc(Br)cc1,0,1,-2,-4,1,x,x,
O=C(N/N=C1/C(=O)c2cccc3cccc1c23)c1ccc(Cl)cc1,71*,96*,99*,95*,94*,0,-7,
CSc1ccc(C2C(C#N)=C(N)Oc3c2ccc(=O)c2c(C)oc(C)c32)cc1 (stereo unspecified),22,74*,6,-7,15,4,6,
COc1ccc(-n2nc(C(=O)NCC(=O)Nc3cccc(Cl)c3)c3ccccc3c2=O)cc1OC,-65,60*,10,38,34,-3,-7,
Nc1cc(S(=O)(=O)O)cc([N+](=O)[O-])c1O,-3,66*,18,34,1,72*,-5,DNMT1 interf DR=>99
COc1ccc(Cl)cc1NC(=O)COC(=O)C1CCCCC1,1,-6,1,-10,1,x,x,
O=C(NCC1CCCO1)c1cc(-c2ccncc2)nc2ccccc12 (stereo unspecified),-14,1,1,4,0,x,x,
O=C1Nc2c(Cl)cc(Cl)cc2C1=O,-5,60*,2,-2,0,16,-13,DNMT1 interf DR=>99
COc1ccc(CC(=O)Nc2ccc(-c3noc(-c4cccc(OC)c4)n3)cc2)cc1,-4,61*,-7,11,-1,1,1,
O=C(Nc1ccc2c(c1)OCCO2)C(c1ccccc1)n1c(=O)c(-c2cc3ccccc3[nH]2)nc2ccccc21 (stereo unspecified),0,x,x,x,4,x,x,
CCc1ccc(NC(=O)CCc2nc3sc4c(c3c(=O)[nH]2)CCCC4)cc1,-2,21,1,7,2,x,x,
CC1=C(C(=O)N(C)C)CC(CC(=O)NCCCN(C)C)C(=O)N1Cc1ccc(F)cc1 (stereo unspecified),1,6,0,x,-1,x,x,
O=C(Nc1ccc2oc(=O)ccc2c1)c1ccc(-c2ccc(Cl)cc2)o1,-3,42,3,0,6,x,x,
SMILES,SUMO1 PPI mod,DNMT1 inh,STEP inh,Scp-1 inhibitor,LMPTP inh,DNMT1 inh conf,DNMT1 interf,others
Cc1ccc(OCCn2ncc3ccccc3c2=O)c(C)c1,2,51*,-1,-13,0,5,7,
O=c1[nH]c(=S)[nH]c2c1C(c1ccc(F)cc1)OC(CCOCc1ccccc1)C2 (stereo unspecified),7,-2,0,x,-4,x,x,
CSc1ccc(CN2CCC(CO)(CCOc3ccccc3)CC2)cc1,1,-5,1,-4,0,x,x,
C=CCNC(=O)c1cc2c(=O)n3ccccc3nc2s1,-23,0,-2,2,-1,x,x,
CCCc1cc(=O)n2[nH]c(NCc3ccc(OC)c(OC)c3)nc2n1,0,-5,-2,-9,1,x,x,
CCCCCOc1ccc(C(=O)CCC(=O)NC(C)c2ccc(S(N)(=O)=O)cc2)cc1 (stereo unspecified),10,75*,1,-4,1,2,2,
COc1ccccc1C(C)Nc1ccc(S(=O)(=O)N2CCN(C)CC2)cc1[N+](=O)[O-] (stereo unspecified),-34,-4,2,-10,0,x,x,
COc1ccc(C(=O)CSc2nnc(-c3ccco3)c(-c3ccco3)n2)cc1,16,76*,5,87*,33,4,4,
Cc1ccc(S(=O)(=O)NCC(=O)OCC(=O)N(CCC#N)c2ccccc2)cc1,3,2,-3,-8,-4,x,x,
O=C(c1ccccc1)C1CCN(C(=O)c2c(F)cccc2F)CC1,-4,1,-3,-8,-1,x,x,
CCCCc1cc(=O)oc2cc(C)c(CN3CCCC3)c(O)c12,27,96*,-2,0,3,3,7,
CCCOc1cc2c(C#N)c(N3CCCC3)nc(N)c2c(N)n1,51*,97*,19,-1,24,3,-2,
Cc1ccc(Cl)cc1NC(=O)COC(=O)C1CCCC1,-4,55*,-2,0,-1,3,1,
O=C(Nc1ccc(N2CCCC2)cc1)c1ccc([N+](=O)[O-])cc1Cl,-10,74*,1,1,36,1,-2,
CCn1cnc2cc(NCc3ccc(OC)cc3)ccc21,-3,-3,3,-10,0,x,x,
Cc1c(NS(=O)(=O)c2cc(C(=O)OCC(=O)c3ccccc3F)ccc2Cl)c(=O)n(-c2ccccc2)n1C,-3,63*,0,x,-2,2,3,
O=C(NCc1ccco1)c1ccc([N+](=O)[O-])o1,-23,67*,-2,59*,9,3,3,
CCCNC(=O)c1ccc2c(=O)n3c(-c4ccc(C)cc4)csc3nc2c1,-20,53*,1,5,-2,13,-2,
COc1ccc(OC)c(NC(=O)CN2C(=O)NC(C)(c3ccc4c(c3)OCCO4)C2=O)c1 (stereo unspecified),4,-3,-1,-6,-1,x,x,
